Source: ChEMBL document CHEMBL3997808 (J Med Chem, 2017)

Legend:
[1] = AUC in cynomolgus monkey at 1.9 mg/kg, po; format: ADME, organism-based, Macaca fascicularis; details: in vivo
[2] = Drug metabolism in cynomolgus monkey hepatocytes assessed as glucuronide metabolite M553 formation at 10 uM measured up to 4 hrs; format: ADME, cell-based, Macaca fascicularis, Hepatocyte
Summary of the method: (§1)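 Compound at 10 μM was incubated with hepatocyte suspensions at 1 million cells/mL. Incubation ran at 37°C under 5% CO2:95% O2 for up to 4 h.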

[3] = AUC (0 to infinity) in rat at 2 mg/kg, po; format: ADME, organism-based; parameters: dose 2 mg/kg, route oral, time infinity; details: in vivo
[4] = biological target: Voltage-gated inwardly rectifying potassium channel KCNH2 (Homo sapiens, UniProt Q12809); assay: Inhibition of human ERG expressed in HEK293 cells; format: cell-based
Voltage-gated inwardly rectifying potassium channel KCNH2, sequence (Q12809 whole entry): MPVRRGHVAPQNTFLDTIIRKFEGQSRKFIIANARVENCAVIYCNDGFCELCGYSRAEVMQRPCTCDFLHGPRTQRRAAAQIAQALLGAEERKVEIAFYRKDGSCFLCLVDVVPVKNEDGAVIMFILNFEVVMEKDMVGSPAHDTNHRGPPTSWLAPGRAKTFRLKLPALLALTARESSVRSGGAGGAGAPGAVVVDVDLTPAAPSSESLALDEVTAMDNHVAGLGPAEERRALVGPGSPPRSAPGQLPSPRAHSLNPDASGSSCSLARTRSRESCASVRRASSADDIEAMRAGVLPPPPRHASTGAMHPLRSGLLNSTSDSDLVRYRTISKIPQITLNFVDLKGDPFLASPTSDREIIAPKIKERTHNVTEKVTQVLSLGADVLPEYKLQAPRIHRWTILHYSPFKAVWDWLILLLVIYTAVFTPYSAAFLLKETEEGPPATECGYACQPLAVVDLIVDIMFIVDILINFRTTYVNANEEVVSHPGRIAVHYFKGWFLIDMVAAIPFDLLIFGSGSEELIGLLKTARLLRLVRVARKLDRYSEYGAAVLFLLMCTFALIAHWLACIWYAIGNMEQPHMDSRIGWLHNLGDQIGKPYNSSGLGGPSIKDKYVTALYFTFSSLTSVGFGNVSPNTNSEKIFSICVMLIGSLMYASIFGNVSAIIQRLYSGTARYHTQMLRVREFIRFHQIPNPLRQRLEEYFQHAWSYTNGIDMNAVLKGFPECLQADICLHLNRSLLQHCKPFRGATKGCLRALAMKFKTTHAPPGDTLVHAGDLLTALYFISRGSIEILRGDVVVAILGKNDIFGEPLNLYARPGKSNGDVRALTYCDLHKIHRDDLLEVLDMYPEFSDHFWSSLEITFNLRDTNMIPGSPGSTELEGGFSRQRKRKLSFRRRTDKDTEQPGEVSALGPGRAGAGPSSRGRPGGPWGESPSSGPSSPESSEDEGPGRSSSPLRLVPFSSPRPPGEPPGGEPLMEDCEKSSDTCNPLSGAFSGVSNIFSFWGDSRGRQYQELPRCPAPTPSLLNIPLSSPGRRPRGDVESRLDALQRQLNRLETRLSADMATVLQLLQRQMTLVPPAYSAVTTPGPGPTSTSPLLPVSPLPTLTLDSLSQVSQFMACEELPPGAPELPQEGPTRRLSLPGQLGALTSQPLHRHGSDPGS

[5] = Stability in dog microsomes measured up to 45 mins; format: ADME, Canis lupus familiaris, Microsome; details: 0.75 h
[6] = tested on: Colon; assay: Drug uptake in Han Wistar rat colon at 2 mg/kg, iv administered as 4 hrs infusion; format: ADME, organism-based; details: in vivo
Summary of the method: (§2)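 Rats received a 4 h iv infusion, after which terminal tissue samples were collected. Parent drug concentrations were measured in each tissue and compared with blood levels.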

[7] = Tmax in cynomolgus monkey at 1.9 mg/kg, po; format: ADME, organism-based, Macaca fascicularis; details: in vivo
[8] = Cmax in cynomolgus monkey at 1.9 mg/kg, po; format: ADME, organism-based, Macaca fascicularis; parameters: dose 1.9 mg/kg, route oral; details: in vivo
[9] = Drug metabolism in human hepatocytes assessed as 5-(hydroxy(phenyl)methyl)-N-((S)-5-methyl-4-oxo-2,3,4,5-tetrahydrobenzo[b][1,4]oxazepin-3-yl)-1H-1,2,4-triazole-3-carboxamide formation at 10 uM measured up to 4 hrs; format: ADME, cell-based, Hepatocyte; summary of the method: as §1
[10] = biological target: T1, Nuclear receptor subfamily 1 group I member 2 (Homo sapiens, UniProt O75469); assay: Activation of human PXR; format: ADME
T1 sequence (O75469 whole entry): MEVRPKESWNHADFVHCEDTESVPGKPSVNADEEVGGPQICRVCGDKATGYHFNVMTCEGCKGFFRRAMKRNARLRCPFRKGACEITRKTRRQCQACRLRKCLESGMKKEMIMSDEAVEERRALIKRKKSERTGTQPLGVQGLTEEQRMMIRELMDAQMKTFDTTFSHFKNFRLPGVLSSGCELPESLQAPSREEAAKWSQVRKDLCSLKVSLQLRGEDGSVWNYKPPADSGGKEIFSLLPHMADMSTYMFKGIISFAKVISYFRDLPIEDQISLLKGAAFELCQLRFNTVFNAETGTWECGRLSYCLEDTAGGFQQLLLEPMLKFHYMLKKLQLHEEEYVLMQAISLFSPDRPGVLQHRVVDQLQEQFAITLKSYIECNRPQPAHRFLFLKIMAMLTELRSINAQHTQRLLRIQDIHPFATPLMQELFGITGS

[11] = Volume of distribution at steady state in cynomolgus monkey at 1.2 mg/kg, iv; format: ADME, organism-based, Macaca fascicularis; details: in vivo, read-out: Vdss
[12] = Stability in human microsomes measured up to 45 mins; format: ADME, Microsome; details: 0.75 h
[13] = Half-life in cynomolgus monkey at 1.2 mg/kg, iv; format: ADME, organism-based, Macaca fascicularis; details: in vivo
[14] = Stability in cynomolgus monkey microsomes measured up to 45 mins; format: ADME, Macaca fascicularis, Microsome; details: 0.75 h
[15] = Clearance in rat at 1.1 mg/kg, iv; format: ADME, organism-based; details: in vivo
[16] = Drug metabolism in rat hepatocytes assessed as (S)-5-benzyl-N-(4-oxo-2,3,4,5-tetrahydrobenzo[b][1,4]oxazepin-3-yl)-1H-1,2,4-triazole-3-carboxamide formation at 10 uM measured up to 4 hrs; format: ADME, cell-based, Hepatocyte; summary of the method: as §1
[17] = Drug metabolism in human hepatocytes assessed as 5-benzyl-1H-1,2,4-triazole-3-carboxylic acid formation at 10 uM measured up to 4 hrs; format: ADME, cell-based, Hepatocyte; summary of the method: as §1
[18] = tested on: Liver; assay: Drug uptake in Han Wistar rat liver at 2 mg/kg, iv administered as 4 hrs infusion; format: ADME, organism-based; details: in vivo; summary of the method: as §2
[19] = Drug metabolism in human hepatocytes assessed as (S)-3-amino-5-methyl-2,3-dihydrobenzo[b][1,4]oxazepin-4(5H)-one formation at 10 uM measured up to 4 hrs; format: ADME, cell-based, Hepatocyte; summary of the method: as §1
[20] = Drug metabolism in cynomolgus monkey hepatocytes assessed as glucuronide metabolite M569 formation at 10 uM measured up to 4 hrs; format: ADME, cell-based, Macaca fascicularis, Hepatocyte; summary of the method: as §1
[21] = Stability in rat microsomes measured up to 45 mins; format: ADME, Microsome; details: 0.75 h
[22] = tested on: Rattus norvegicus; assay: Toxicity in rat at 2 to 1000 mg/kg, po after 1 month; format: organism-based; details: in vivo, 730.5 h
[23] = tested on: MDR1; assay: Permeability across dog MDCK cells expressing MDR1; format: ADME, cell-based, Canis lupus familiaris; details: read-out: permeability
[24] = Drug metabolism in rat hepatocytes assessed as 5-benzyl-1H-1,2,4-triazole-3-carboxylic acid formation at 10 uM measured up to 4 hrs; format: ADME, cell-based, Hepatocyte; summary of the method: as §1
[25] = tested on: Cynomolgus monkey; assay: Toxicity in cynomolgus monkey at 2 to 1000 mg/kg, po after 1 month; format: organism-based, Macaca fascicularis; details: in vivo, 730.5 h
[26] = AUC in rat at 2.1 mg/kg, po; format: ADME, organism-based; details: in vivo
[27] = Drug metabolism in rat hepatocytes assessed as (S)-3-amino-5-methyl-2,3-dihydrobenzo[b][1,4]oxazepin-4(5H)-one formation at 10 uM measured up to 4 hrs; format: ADME, cell-based, Hepatocyte; summary of the method: as §1
[28] = tested on: Kidney; assay: Drug uptake in Han Wistar rat kidney at 2 mg/kg, iv administered as 4 hrs infusion; format: ADME, organism-based; details: in vivo; summary of the method: as §2
[29] = tested on: Brain; assay: Drug uptake in Han Wistar rat brain at 2 mg/kg, iv administered as 4 hrs infusion; format: ADME, organism-based; details: in vivo; summary of the method: as §2
[30] = Oral bioavailability in rat at 2.1 mg/kg; format: ADME, organism-based; details: in vivo
[31] = Oral bioavailability in cynomolgus monkey at 1.9 mg/kg; format: ADME, organism-based, Macaca fascicularis; details: in vivo
[32] = Drug metabolism in cynomolgus monkey hepatocytes assessed as 5-benzyl-1H-1,2,4-triazole-3-carboxylic acid formation at 10 uM measured up to 4 hrs; format: ADME, cell-based, Macaca fascicularis, Hepatocyte; summary of the method: as §1
[33] = biological target: Cytochrome P450 2C9 (Homo sapiens, UniProt P11712); assay: Inhibition of recombinant human CYP2C9; format: ADME
Cytochrome P450 2C9, sequence (P11712 whole entry): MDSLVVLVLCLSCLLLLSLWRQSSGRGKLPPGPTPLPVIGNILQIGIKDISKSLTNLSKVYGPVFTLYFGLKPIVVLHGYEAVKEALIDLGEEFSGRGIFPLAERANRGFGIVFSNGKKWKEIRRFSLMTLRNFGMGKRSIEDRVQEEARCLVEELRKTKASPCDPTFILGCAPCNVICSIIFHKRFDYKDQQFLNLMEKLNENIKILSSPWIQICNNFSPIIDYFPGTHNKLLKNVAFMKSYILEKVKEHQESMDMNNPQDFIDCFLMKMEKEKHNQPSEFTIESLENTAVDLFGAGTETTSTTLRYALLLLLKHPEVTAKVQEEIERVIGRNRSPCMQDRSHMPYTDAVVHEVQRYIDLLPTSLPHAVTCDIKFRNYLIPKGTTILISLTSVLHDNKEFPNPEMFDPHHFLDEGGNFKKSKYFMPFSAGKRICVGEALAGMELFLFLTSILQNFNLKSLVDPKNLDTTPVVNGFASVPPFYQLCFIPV

CN1C(=O)[C@@H](NC(=O)c2nnc(Cc3ccccc3)[nH]2)COc2ccccc21 [GSK2982772]
AUC [1]: 2900 ng·h/mL | Drug metabolism [2]: Metabolite_Detected | AUC(0-inf) [3]: 2300 ng·h/mL | IC50 [4]: 195 µM | Stability [5]: Stable | Drug uptake [6]: Active | Tmax [7]: 1.8 h | Cmax [8]: 720 ng/mL | Drug metabolism [9]: Metabolite_Detected | EC50 [10]: 13 µM | Vd [11]: 2.2 L/kg | Stability [12]: Stable | half-life [13]: 6.5 h | Stability [14]: Stable | clearance [15]: 17 mL/min/kg | Drug metabolism [16]: Metabolite_Detected | Drug metabolism [17]: Metabolite_Detected | Drug uptake [18]: Active | Drug metabolism [19]: Metabolite_Detected | Drug metabolism [20]: Metabolite_Detected | Stability [21]: Stable | Activity [22]: Non-Toxic | Papp [23]: 21 ×10⁻⁶ cm/s | Drug metabolism [24]: Metabolite_Detected | Activity [25]: Non-Toxic | AUC [26]: 2300 ng·h/mL | Drug metabolism [27]: Metabolite_Detected | Drug uptake [28]: Active | Drug uptake [29]: 4% | bioavailability [30]: 110% | bioavailability [31]: 86% | Drug metabolism [32]: Metabolite_Detected | IC50 [33]: 25 µM
